# Test results from ChEMBL document CHEMBL1221211, “Synthesis enables identification of the cellular target of leucascandrolide A and neopeltolide” (Nat Chem Biol, 2008).
# Calls of active or inactive are those of the source. The calls are words filed in the database; no cut-off is given here.
# What was measured:
# [1] = system: A549; assay: (§1) Inhibition of bc1 complex in human A549 cells assessed as reduction in ATP production in presence of 10 mM of 2-DG; assay type: cell-based
# Outline: (§2)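 A549 cells seeded at 2500 cells/well, left 4 h, then given graded compound with or without 10 mM 2-deoxyglucose for 30 min; duplicate wells; ATP by luciferase luminescence, converted to nmol/cell via ATP standard curve; expressed as % of vehicle; IC50 from ATP decrease.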
# [2] = as §1; assay type: cell-based; outline: as §2
# [3] = system: Saccharomyces cerevisiae; assay: Antifungal activity against Saccharomyces cerevisiae W303-1A in glucose agar media at 1 ug […] by disk diffusion method; assay type: functional; conditions: read-out: DIZ
# Outline: (§3)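 W303-1A grown to saturation in YPD at RT, diluted 10-fold, spread onto YPD (2% glucose) or YPGly (3% v/v glycerol) agar; compound in 20 μl water applied to paper discs placed on agar; plates incubated 2–3 days at 30°C; growth-inhibition zone diameter read.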
# [4] = system: A549; assay: Inhibition of cell proliferation in human A549 cells in after 48 hrs; assay type: functional; conditions: A549, 48 h
# [5] = system: Saccharomyces cerevisiae; assay: Effect on cytochrome c oxidase activity of respiratory chain in Saccharomyces cerevisiae W303-1A mitochondria at […]
# [6] = system: 143B; assay: Inhibition of bc1 complex in human 143B cells assessed as reduction in ATP production in presence of […] of CCCP; assay type: cell-based
# [7] = system: Saccharomyces cerevisiae; assay: Antifungal activity against Saccharomyces cerevisiae W303-1A harboring snf4 deficient mutant gene in galactose agar media at 50 uM after 24 hrs by spectrophotometry; assay type: functional, organism-based
# [8] = system: Saccharomyces cerevisiae; assay: Antifungal activity against Saccharomyces cerevisiae W303-1A in glycerol agar media at 1 ug […] by disk diffusion method; assay type: functional; conditions: read-out: DIZ; outline: as §3
# [9] = target: T1, Succinate dehydrogenase [ubiquinone] cytochrome b small subunit, mitochondrial (Saccharomyces cerevisiae) (UniProt P37298); assay: Effect on succinate:ubiquinone oxidoreductase activity of respiratory chain in Saccharomyces cerevisiae W303-1A mitochondria at […]
# T1 sequence (whole entry): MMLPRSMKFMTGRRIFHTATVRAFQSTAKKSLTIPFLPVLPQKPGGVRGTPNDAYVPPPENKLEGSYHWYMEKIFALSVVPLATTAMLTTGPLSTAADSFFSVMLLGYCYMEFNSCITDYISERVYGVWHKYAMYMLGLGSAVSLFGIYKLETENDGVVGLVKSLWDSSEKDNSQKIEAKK
# [10] = system: Saccharomyces cerevisiae; assay: Antifungal activity against Saccharomyces cerevisiae petite strain in glucose agar media at 0.5 ug […] by disk diffusion method; assay type: functional; conditions: read-out: DIZ
# Outline: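 Petite (ρ0) W303-1A made by ethidium bromide (25 μg/ml) treatment in minimal glucose medium, regrown drug-free, identified as white colonies failing to grow on YPGly. Saturated YPD culture diluted 10-fold, spread on glucose agar; compound in 20 μl water on paper discs; 2–3 days at 30°C; zone of inhibition read.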
# [11] = system: Saccharomyces cerevisiae; assay: Antifungal activity against Saccharomyces cerevisiae W303-1A in galactose agar media at 50 uM after 24 hrs by spectrophotometry; assay type: functional, organism-based
# [12] = system: HCT-116; assay: Induction of cell cycle arrest in human HCT116 assessed as accumulation at G1-phase at 100 uM after 24 hrs by FACS analysis; assay type: functional
# [13] = system: HCT-116; assay: Effect on cellular respiration in human HCT116 cells assessed as increase in NADH level at 0.5 uM by fluorescence assay; assay type: functional, cell-based
# Outline: (§4)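 HCT116 cells seeded at 200 000 per collagen-coated dish, grown 41 h at 37°C, fresh medium 30–60 min; NADH autofluorescence by spinning-disk confocal microscopy (ex 350 ± 25, em 457 ± 25 nm) every 30 s at 37°C, baseline then 4 min after compound; % change from average initial vs post-addition fluorescence.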
# [14] = Inhibition of bovine Cytochrome b-c1 complex; set-up: species or system Bos taurus
# Outline: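 Bovine heart mitochondrial bc1 complex purified (DEAE wash 150 mM NaCl, 150–400 mM NaCl gradient), diluted to 0.686 mg/ml in 50 mM phosphate pH 7.5, 300 mM NaCl, 0.1 g/l dodecyl maltoside; activity assayed in 40 mM potassium phosphate pH 7.4, 0.5 mM EDTA by monitoring reduction of equine cytochrome c; dose-response.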
# [15] = Inhibition of Saccharomyces cerevisiae Cytochrome b-c1 complex
# [16] = system: HCT-116; assay: Inhibition of cell proliferation in human HCT116 cells in after 48 hrs; assay type: functional; conditions: HCT-116, 48 h
# [17] = system: Saccharomyces cerevisiae; assay: Antifungal activity against Saccharomyces cerevisiae W303-1A harboring snf6 deficient mutant gene in galactose agar media at 50 uM after 24 hrs by spectrophotometry; assay type: functional, organism-based
# [18] = system: Saccharomyces cerevisiae; assay: Antifungal activity against Saccharomyces cerevisiae W303-1A harboring kcs1 deficient mutant gene in galactose agar media at 50 uM after 24 hrs by spectrophotometry; assay type: functional, organism-based
# [19] = system: Saccharomyces cerevisiae; assay: Inhibition of Saccharomyces cerevisiae NADH oxidase at 10 nM
# [20] = system: PC-3; assay: Inhibition of cell proliferation in human PC3 cells in after 48 hrs; assay type: functional; conditions: PC-3, 48 h
# [21] = system: HCT-116; assay: Induction of cell cycle arrest in human HCT116 assessed as accumulation at G2/M-phase at 100 uM after 24 hrs by FACS analysis; assay type: functional
# [22] = system: Saccharomyces cerevisiae; assay: Effect on NADH dehydrogenase in respiratory chain of Saccharomyces cerevisiae W303-1A mitochondria at […]
# [23] = system: Saccharomyces cerevisiae; assay: Antifungal activity against Saccharomyces cerevisiae W303-1A harboring rvs161 deficient mutant gene supersensitive strain in galactose agar media at 50 uM after 24 hrs by spectrophotometry; assay type: functional, organism-based
# [24] = system: Saccharomyces cerevisiae; assay: Antifungal activity against Saccharomyces cerevisiae W303-1A harboring atg11 deficient mutant gene in galactose agar media at 50 uM after 24 hrs by spectrophotometry; assay type: functional, organism-based
# [25] = system: HCT-116; assay: Effect on cellular respiration in human HCT116 cells assessed as increase in NADH level at 2.5 uM by fluorescence assay; assay type: functional; outline: as §4
# [26] = system: HCT-116; assay: Induction of cell cycle arrest in human HCT116 assessed as accumulation at S-phase at 100 uM after 24 hrs by FACS analysis; assay type: functional; conditions: HCT-116, 24 h
# [27] = system: Saccharomyces cerevisiae; assay: Inhibition of cellular respiration in Saccharomyces cerevisiae W303-1A assessed as level of cytochrome b at 10 uM in presence of inhibitor; assay type: functional, organism-based
# [28] = system: A549; assay: Inhibition of bc1 complex in human A549 cells assessed as reduction in ATP production; assay type: cell-based; outline: as §2
# [29] = system: 143B; assay: Inhibition of bc1 complex in human 143B cells assessed as reduction in oxygen uptake at 25 nM in presence of […] of CCCP; assay type: cell-based
# Outline: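 143B cells (4 × 10^6 per aliquot) in serum-free medium in stirred respirometer chamber at 37°C; O2 consumption by oxygen electrode; compound added dose-wise, then CCCP uncoupler added to test whether respiration returns.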
# [30] = system: Saccharomyces cerevisiae; assay: Antifungal activity against Saccharomyces cerevisiae W303-1A in glucose agar media at 0.5 ug after 2 to 3 days by disk diffusion method; conditions: read-out: DIZ
# [31] = system: A549; assay: Cytotoxicity against human A549 cells; assay type: functional
# [32] = system: HCT-116; assay: Induction of cell cycle arrest in human HCT116 assessed as accumulation at S-phase at 10 uM after 24 hrs by FACS analysis; assay type: functional
# [33] = system: NCI/ADR-RES; assay: Cytotoxicity against human NCI/ADR-RES cells; assay type: functional
# [34] = system: Malme-3M; assay: Cytotoxicity against human MALME-3M cells; assay type: functional
# [35] = system: SK-OV-3; assay: Cytotoxicity against human SKOV3 cells; assay type: functional
# [36] = system: SF-268; assay: Cytotoxicity against human SF268 cells; assay type: functional
# [37] = system: OVCAR-8; assay: Cytotoxicity against human OVCAR8 cells; assay type: functional
# [38] = system: MCF7; assay: Cytotoxicity against human MCF7 cells; assay type: functional
# [39] = system: HCT-116; assay: Cytotoxicity against human HCT116 cells; assay type: functional
# [40] = system: HCT-116; assay: Induction of cell cycle arrest in human HCT116 assessed as accumulation at G1-phase at 10 uM after 24 hrs by FACS analysis; assay type: functional
# [41] = system: PC-3; assay: Cytotoxicity against human PC3 cells; assay type: functional
# [42] = system: HCT-116; assay: Induction of cell cycle arrest in human HCT116 assessed as accumulation at G2/M-phase at 10 uM after 24 hrs by FACS analysis; assay type: functional
# [43] = system: CAKI-1; assay: Cytotoxicity against human Caki1 cells; assay type: functional
# [44] = system: K562; assay: Cytotoxicity against human K562 cells; assay type: functional
# [45] = system: M14; assay: Cytotoxicity against human M14 cells; assay type: functional
# [46] = system: SK-MEL-5; assay: Cytotoxicity against human SK-MEL-5 […]; assay type: functional
# [47] = system: NCI-H226; assay: Cytotoxicity against human NCI-H226 cells; assay type: functional
# [48] = system: 786-0; assay: Cytotoxicity against human 786-0 cells; assay type: functional
# [49] = system: DU-145; assay: Cytotoxicity against human DU145 cells; assay type: functional
structure (smiles),measurement,setting,value
CC(=O)O[C@H]1C(=O)[C@@]2(C)[C@H]([C@H](OC(=O)c3ccccc3)[C@]3(O)C[C@H](OC(=O)[C@H](O)[C@@H](NC(=O)c4ccccc4)c4ccccc4)C(C)=C1C3(C)C)[C@]1(OC(C)=O)CO[C@@H]1C[C@@H]2O,inhibition,[1],inactive
CCCCC[C@H]1C[C@@H]2CCC[C@@H](C[C@@H](OC)C[C@@H]3C[C@@H](OC(=O)/C=C\CCc4coc(/C=C\CNC(=O)OC)n4)C[C@H](CC(=O)O1)O3)O2,IC50,[2],2.6 nM
same,zone of inhibition at 1 µg/disc,[3],25 mm
same,GI50,[4],0.8 nM
same,Activity,[5],inactive
same,inhibition,[6],Dose-dependent effect
same,Activity,[7],Active
same,zone of inhibition at 1 µg/disc,[8],36 mm
same,Activity,[9],inactive
same,zone of inhibition at 0.5 µg/disc,[10],21 mm
same,Activity,[11],Active
same,Activity,[12],61%
same,Activity,[13],Active
same,IC50,[14],6 nM
same,IC50,[15],1.8 nM
same,GI50,[16],0.3 nM
same,Activity,[17],Active
same,Activity,[18],Active
same,inhibition,[19],Active
same,GI50,[20],0.8 nM
same,Activity,[21],6%
same,Activity,[22],inactive
same,Activity,[23],Active
same,Activity,[24],Active
same,Activity,[25],40%
same,inhibition at 100 µM,[26],27%
same,inhibition,[27],Active
same,inhibition,[28],inactive
same,inhibition,[29],Active
CCC[C@@H]1C[C@H](OC)C[C@H](C)C[C@@H]2C[C@@H](OC(=O)/C=C\CCc3coc(/C=C\CNC(=O)OC)n3)C[C@H](CC(=O)O1)O2 [NEOPELTOLIDE],IC50,[2],1.3 nM
same,zone of inhibition at 1 µg/disc,[3],33 mm
same,GI50,[4],0.5 nM
same,Activity,[5],inactive
same,zone of inhibition at 1 µg/disc,[8],46 mm
same,Activity,[9],inactive
same,IC50,[14],2 nM
same,IC50,[15],0.6 nM
same,GI50,[16],0.5 nM
same,GI50,[20],0.3 nM
same,Activity,[22],inactive
same,inhibition,[28],inactive
C[C@@H]1C[C@@H]([C@H](O)CC2CC(=O)NC(=O)C2)C(=O)[C@@H](C)C1 [CYCLOHEXIMIDE],zone of inhibition at 0.5 µg/disc,[30],30 mm
COC(=O)NC/C=C\c1nc(CC/C=C\C(=O)O[C@@H]2C[C@H]3C[C@H](OC)C[C@H]4O[C@@H](CC[C@@H]4C)C[C@H](/C=C/CC(C)C)OC(=O)C[C@@H](C2)O3)co1,GI50,[31],670 nM
same,Activity,[32],17%
same,GI50,[33],670 nM
same,GI50,[34],670 nM
same,GI50,[35],670 nM
same,GI50,[36],280 nM
same,GI50,[37],280 nM
same,GI50,[38],280 nM
same,GI50,[39],670 nM
same,Activity,[40],71%
same,GI50,[41],280 nM
same,Activity,[42],8%
same,GI50,[43],670 nM
same,GI50,[44],280 nM
same,GI50,[45],280 nM
same,GI50,[46],670 nM
same,GI50,[47],280 nM
same,GI50,[48],280 nM
same,GI50,[49],670 nM
